How the values were obtained:
[1] = Oral bioavailability in mouse at 2 mg/kg; type: ADME, organism-based; conditions: in vivo
[2] = molecular target: T1, C-X-C chemokine receptor type 3 (Homo sapiens, UniProt P49682); assay: Displacement of [125I]-ITAC from human CXCR3 expressed in human PBMC after 2 hrs in RPMI buffer by scintillation counting
T1 sequence (P49682 whole entry): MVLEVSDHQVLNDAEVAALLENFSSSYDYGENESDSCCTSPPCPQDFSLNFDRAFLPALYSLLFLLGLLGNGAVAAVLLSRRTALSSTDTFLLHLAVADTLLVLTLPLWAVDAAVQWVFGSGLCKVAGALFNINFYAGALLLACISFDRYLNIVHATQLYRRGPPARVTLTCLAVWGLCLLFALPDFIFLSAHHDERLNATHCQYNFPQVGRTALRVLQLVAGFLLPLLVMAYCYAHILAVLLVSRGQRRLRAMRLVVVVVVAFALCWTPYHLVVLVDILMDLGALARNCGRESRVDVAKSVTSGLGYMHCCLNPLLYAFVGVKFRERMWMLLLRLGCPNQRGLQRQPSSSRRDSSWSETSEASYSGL

[3] = Mean residence time in dog at 1 mg/kg, iv; type: ADME, organism-based, Canis lupus familiaris; design: dose 1 mg/kg, route intravenous; conditions: in vivo
[4] = molecular target: T2, C-X-C chemokine receptor type 3 (Mus musculus, UniProt O88410); assay: Displacement of [125I]-IP10 from mouse CXCR3 expressed in human PBMC after 2 hrs in RPMI buffer by scintillation counting
T2 sequence (O88410 whole entry): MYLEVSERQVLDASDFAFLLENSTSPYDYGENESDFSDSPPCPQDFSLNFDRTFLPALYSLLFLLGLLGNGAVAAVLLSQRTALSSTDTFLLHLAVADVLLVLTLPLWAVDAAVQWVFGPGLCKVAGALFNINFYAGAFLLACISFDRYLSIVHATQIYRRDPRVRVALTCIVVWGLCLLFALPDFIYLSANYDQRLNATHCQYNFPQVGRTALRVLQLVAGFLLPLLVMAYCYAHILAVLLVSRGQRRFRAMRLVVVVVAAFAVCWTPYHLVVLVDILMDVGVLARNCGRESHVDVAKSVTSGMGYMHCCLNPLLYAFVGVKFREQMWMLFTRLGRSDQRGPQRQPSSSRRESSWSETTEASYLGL
In short: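 PBMC bearing CXCR3 were co-incubated with antagonist and recombinant human [125I]-IP10 for 2 h at room temperature in RPMI-1640 (no phenol red) with 0.5% BSA. Cells were harvested onto filter plates and bound radioactivity was counted by scintillation. IC50 values are means of three experiments.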

Cytochrome P450 1A2 = molecular target: T3, Cytochrome P450 1A2 (Homo sapiens, UniProt P05177); assay: Inhibition of CYP1A2; type: ADME
T3 sequence (P05177 whole entry): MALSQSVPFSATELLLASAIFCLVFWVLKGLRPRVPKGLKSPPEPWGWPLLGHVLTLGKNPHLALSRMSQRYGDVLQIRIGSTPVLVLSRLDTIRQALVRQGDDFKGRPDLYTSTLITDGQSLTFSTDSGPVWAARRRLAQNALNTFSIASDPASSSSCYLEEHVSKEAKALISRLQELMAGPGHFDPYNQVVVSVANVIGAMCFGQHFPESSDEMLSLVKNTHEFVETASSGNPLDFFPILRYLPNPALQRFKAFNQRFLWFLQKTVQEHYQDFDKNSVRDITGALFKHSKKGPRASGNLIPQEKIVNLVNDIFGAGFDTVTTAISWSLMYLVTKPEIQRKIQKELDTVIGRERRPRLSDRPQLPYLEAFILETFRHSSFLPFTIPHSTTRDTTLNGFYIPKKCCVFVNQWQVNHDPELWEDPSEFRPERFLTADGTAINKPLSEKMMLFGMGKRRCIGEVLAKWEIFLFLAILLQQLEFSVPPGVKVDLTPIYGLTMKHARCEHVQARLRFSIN

Blood [5] = assay: Drug level in bleomycin-induced mouse blood at 1 mg/mL, sc; type: ADME, tissue-based
Blood [6] = assay: Drug level in bleomycin-induced mouse blood at 0.1 mg/mL, sc; type: ADME, tissue-based

bioavailability [1]: 84%
IC50 [2]: 1 nM
MRT [3]: 2.5 h
IC50 [4]: 3 nM
Activity (Cytochrome P450 1A2): Active
Drug uptake (Blood [5]): 11 ng/mL
Drug uptake (Blood [6]): 2 ng/mL
Compound: CCS(=O)(=O)CCN(C(=O)Cc1ccc(F)c(C(F)(F)F)c1)[C@H](C)c1nc2ncccc2c(=O)n1-c1ccc(OCC(F)(F)F)cc1

— ChEMBL document CHEMBL1153804, “Optimization of a series of quinazolinone-derived antagonists of CXCR3” (Bioorg Med Chem Lett, 2009)
